High-throughput results deposited in PubChem by several laboratories.
Hits are enriched below; roughly 4.7% of the tested compounds scored in any of these assays.
RGS4 inh: RGS4 inhibitors, primary screen, cell-based, HEK293 M3R inducible RGS4, calcium flux | Regulator of G-protein signaling 4 (Homo sapiens), P49798 | Fluo-4 calcium flux; stronger effect = higher value; triggered by carbachol at its EC20 | B-score at 10 µM | hit rate 0.45% among 310,000 | AID 463165, 2010;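 active = B-score, a plate-corrected calcium signal, over three deviations above library mean, with baseline fluorescence within five deviations of library mean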;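 also: RGS4 expression induced by doxycycline in cells with stable M3 receptor; B-score is computed from the integrated fluorescence ratio over baseline after carbachol; higher B-score means a larger calcium signal and so more RGS4 inhibition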
Target sequence (P49798 whole entry, looked up): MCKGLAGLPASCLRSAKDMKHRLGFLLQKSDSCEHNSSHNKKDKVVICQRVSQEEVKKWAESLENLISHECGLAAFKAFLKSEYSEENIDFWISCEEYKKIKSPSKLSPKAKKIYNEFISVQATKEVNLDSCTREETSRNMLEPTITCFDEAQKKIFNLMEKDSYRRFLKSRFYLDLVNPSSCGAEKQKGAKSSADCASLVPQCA
MrgX1 allo act: positive allosteric modulators of MrgX1, primary screen, HEK293 cells, Fluo-4 calcium flux; hit rate 0.63% among 310,000; B-score at 10 µM; Mas-related G-protein coupled receptor member X1 (Homo sapiens), Q96LB2; AID 588675, 2011; FDSS; stronger effect = higher value;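 active = plate-corrected calcium response at least 3 library SD above typical, normal starting fluorescence, not activating the receptor alone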;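 also: compound read alongside a low EC10 to EC30 dose of BAM8-22 agonist; peak minus trough fluorescence over baseline measured at the second addition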
Target sequence (Q96LB2 whole entry, looked up): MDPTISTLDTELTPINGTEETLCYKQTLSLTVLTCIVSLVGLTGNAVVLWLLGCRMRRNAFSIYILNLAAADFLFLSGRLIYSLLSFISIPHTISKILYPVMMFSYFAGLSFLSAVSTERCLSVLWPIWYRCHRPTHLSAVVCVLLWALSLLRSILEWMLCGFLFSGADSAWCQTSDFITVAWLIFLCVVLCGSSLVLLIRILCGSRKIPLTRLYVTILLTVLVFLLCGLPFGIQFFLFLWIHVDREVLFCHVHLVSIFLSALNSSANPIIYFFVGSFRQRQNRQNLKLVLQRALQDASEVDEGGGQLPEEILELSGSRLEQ
KCC2 mod: KCC2 cotransporter modulators, thallium flux, primary screen, cell-based, HEK293 KCC2, FluoZin-2 fluorescence, MLSMR; KCC2 cells, thallium flux FluoZin-2 fluorescence; B-score of Tl+ flux slope (higher = more flux/activation; lower = inhibition) at 10 µM; hit rate 2.2% among 190,000; AID 1456, 2008;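 active = thallium flux slope and its plate-corrected score both differing from the plate sample mean at a set confidence after two filtering rounds, in either direction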;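 also: slope of fluorescence scaled to starting intensity during 10 to 20 s after thallium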
MrgX1 agonist: agonists of human MrgX1 receptor, primary screen, HEK293 cells, Fluo-4 calcium flux | Mas-related G-protein coupled receptor member X1 (Homo sapiens), Q96LB2 | Fluo-4 calcium fluorescence, agonist mode; stronger effect = higher value | B-score at 10 µM | hit rate 0.44% among 310,000;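 active = calcium response B-score plate-corrected fluorescence ratio at least 3 library SD, with starting fluorescence B-score inside 5 SD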
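Test system: HEK293 cells stably expressing human MrgX1 receptor; Input: fifteen thousand cells per well; Dosing: compound delivered in addition one of three; Schedule: overnight seeding, then 1 h dark dye loading; Technique: Fluo-4 NW calcium fluorescence; Measure: B-scored fluorescence response ratio; Controls: positive and negative controls per plate.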
MrgX1 antag: antagonists of human MrgX1 receptor, primary screen, HEK293 cells, Fluo-4 calcium flux; hit rate 1.3% among 310,000; Mas-related G-protein coupled receptor member X1 (Homo sapiens), Q96LB2; BAM8-22 antagonism; stronger effect = lower value; B-score at 10 µM;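 active = calcium-response B-score plate-corrected more than 3 library SD below zero, starting fluorescence within 5 deviations, no agonist response on first addition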;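 also: peak minus trough fluorescence over baseline after final BAM8-22 challenge near maximal dose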
RGS4 act: RGS4 potentiators or activators, primary screen, cell-based, HEK293 M3R inducible RGS4, calcium flux | carbachol calcium flux Fluo4; stronger effect = lower value | B-score at 10 µM | hit rate 0.92% among 310,000 | AID 463111, 2010;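 active = B-score of the integrated calcium signal more than 4 SD below the library mean, with starting fluorescence not abnormally high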;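 also: negative B-score means reduced calcium response which marks RGS4 activation or potentiation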
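System – HEK293 FlpIn-TREx cells, stable M3R, doxycycline-inducible RGS4 · Reagent – ECmax carbachol challenge · Times – compound preincubation 20 min at room temperature before agonist · Technique – Fluo4 fluorescence kinetic imaging of calcium · Measure – B score of integrated Fluo4 ratio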
A number is an active result; . = inactive; / = no result shown.

SMILES | RGS4 inh | MrgX1 allo act | KCC2 mod | MrgX1 agonist | MrgX1 antag | RGS4 act
OC1(c2cccs2)CN(c2ccc(Cl)cc2)C2=[N+]1CCCC2 (centres undefined) | . | . | . | . | . | -9.1
CCCCCCCCCCCCN1[C@@H](CC(=O)O)c2cc(F)ccc2S1(=O)=O | . | . | / | . | . | -7.69
CC1=CC(C)(C)n2c(O)c(N=NC(N)=S)c3c(C)c(C)cc1c32 | . | . | . | . | . | .
Cc1ncc(CO)c2c1Oc1nc(-c3ccccc3)nc(SCC(=O)N(C)c3ccccc3)c1C2 | . | 10.1 | / | . | . | -8.12
Cc1cccc(C(=O)NN2C(=O)C3C(c4ccccc4)C=CC(c4ccccc4)C3C2=O)c1 (centres undefined) | . | . | . | . | . | -7.1
Cc1ccc(C)c(NC(=S)NCc2ccc3c(c2)OCO3)c1 | . | . | . | . | . | -7.2
CCN(CC)C(=O)C(=O)c1cn(CCOc2ccccc2)c2ccccc12 | . | . | . | . | . | -7.1
Cc1ccsc1/C=N/NC(=O)c1sccc1C | . | . | 5.69 | . | . | .
C#CCOCCOCCOCCNc1nc(N2CCN(C(=O)CCCCCCCCCCNC(=O)[C@@H](CCC(=O)O)n3cc(CCCCCN)nn3)CC2)nc(N2CCN(C(=O)CCCCCCCCCCNC(=O)[C@H](CO)n3cc(CCCCCN)nn3)CC2)n1 | / | . | / | . | . | /
CCCCCCCCN1[C@@H](CC(=O)O)c2cc(C(F)(F)F)ccc2S1(=O)=O | . | . | / | . | . | .
COc1ccccc1CN1CC(C(=O)N(C)Cc2ccc(C)o2)CCC1=O (centres undefined) | . | . | / | . | . | .
O=S(=O)(c1cc(F)ccc1F)N1CCN(c2ncccn2)CC1 | . | . | / | . | . | .
CCn1nc(C)c(CN2CCCC(C(=O)c3cccc(OC(C)C)c3)C2)c1C (centres undefined) | . | . | . | . | . | .
CCn1ncc(Br)c1C(=O)Nc1sc2c(c1C(=O)OC)CCC2 | . | . | . | . | . | .
C/C(=C/CCC(C)C1CCC2(C)C3CCC4C(C)(C)C(=O)CCC4(C)C3=CCC12C)C(=O)O (centres undefined) | . | / | . | / | / | -7.8
CCc1ccc2nc(N(CCCN(C)C)C(=O)c3ccc(S(=O)(=O)N4CCCc5ccccc54)cc3)sc2c1 | . | . | / | . | . | -7.31
COc1ccc(NC(=O)c2ccc(COc3ccccc3Br)o2)cc1OC | . | . | -5.97 | . | . | .
CCc1ccc2nc(N(CCCN(C)C)C(=O)c3ccc(C(=O)c4ccccc4)cc3)sc2c1 | . | . | / | . | . | -8.07
Cc1ccc(CNc2ccc3c(c2)OCO3)cc1 | . | . | . | 29 | . | .
COCC1CCCCN1C(=O)c1ccc(OC2CCN(CCc3ccccc3)CC2)cc1 (centres undefined) | . | . | / | . | . | .
CS(=O)(=O)N1CCCC(C(=O)Nc2cccc(F)c2)C1 (centres undefined) | . | . | / | . | . | .
O=C(O)CC1SC(N/N=C/c2ccc(Br)cc2)NC1=O (centres undefined) | . | . | . | . | -5.7 | .
N#CCS(=O)(=O)c1ccccc1 | . | . | / | . | . | .
COc1ccc(CCNC(=O)/C(=C/c2cccnc2)NC(=O)c2ccccc2)cc1 | . | . | . | . | . | .
O=C(Nc1ccc(Cl)cn1)c1ccc([N+](=O)[O-])o1 | . | / | . | / | / | .
SMILES | RGS4 inh | MrgX1 allo act | KCC2 mod | MrgX1 agonist | MrgX1 antag | RGS4 act
COC(=O)N=Nc1c(O)n(Cc2ccccc2)c2ccccc12 | . | . | . | . | . | .
CCOC(=O)N1CCC(NC(=O)CS(=O)Cc2nc(-c3ccc(C)cc3)oc2C)CC1 (centres undefined) | . | . | / | . | . | .
COc1cc(C2C=C(C34CC5CC(CC(C5)C3)C4)NC(=S)N2)cc(OC)c1OC (centres undefined) | . | . | . | . | . | .
O=C(CCNS(=O)(=O)c1ccccc1)N1CCCCCC1 | . | . | / | . | . | -7.1
CCCCCCCCCCCCN1[C@@H](CC(=O)OC)c2cc(C(F)(F)F)ccc2S1(=O)=O | . | . | / | . | -5.78 | .
O=C1CCC([N+](=O)[O-])C(c2cc3c(cc2Cl)OCO3)N1 (centres undefined) | . | . | . | . | -4.51 | .
O=C(Nc1ccccc1-c1nnc(SCc2ccc(Cl)cc2)o1)c1ccccc1 | . | . | / | . | -7.1 | .
CC(OCCN1CCCC1)(c1ccc(F)cc1)c1ccc(F)cc1 | . | . | / | . | . | -7.49
CCNc1ccc(Br)cc(C(=O)/C=C/c2c(Cl)cccc2Cl)c1=O | . | . | / | . | -4.57 | .
Cc1ccc(/C=C2\C(=N)N3N=C(CC(=O)N4CCCCC4)SC3=NC2=O)cc1 | . | . | / | . | . | .
N#C/C(=C(/O)c1ccco1)c1nc2ccccc2s1 | . | . | . | . | . | .
Cc1cccc([C@@H]2[C@@H]3C(=O)N(Cc4ccccc4)C(=O)[C@@H]3[C@]3(Cc4ccc(Cl)cc4)C(=O)N(c4ccccc4)C(=O)N23)c1 | . | . | / | . | -6.6 | .
O=C(CC(=O)c1ccccc1O)c1cccc(F)c1 | . | . | / | . | . | .
Cc1cc(C)cc(NC(=O)c2cnn(-c3ccccc3)c2C2CCNCC2)c1 | . | . | . | . | . | .
COc1cc(COC(=O)c2cnc(C)cn2)c(OC)cc1Br | . | . | / | . | . | .
COc1ccc(OCc2cc(C(=O)NCCN3CCCc4ccccc43)no2)c(Cl)c1 | . | . | / | . | . | -7.47
COC(=O)CSC1=NS(=O)(=O)c2ccccc21 | . | . | . | . | . | .
CC1=NN(c2ccc(C)cc2)C(=O)/C1=C\c1ccc(Br)s1 | . | . | . | . | -6.48 | .
C/C=C/C=C/C(=O)OC(C)C(=O)Nc1cc([N+](=O)[O-])ccc1OC (centres undefined) | . | 7.55 | . | . | . | .
CCOC(=O)C1=C(C)C(c2cccc(Oc3ccccc3)c2)NC(=S)N1 (centres undefined) | . | . | . | . | . | .
O=C(NCc1ccccc1)C(=O)Nc1nc(C23CC4CC(CC(C4)C2)C3)cs1 | . | . | 3.9 | . | . | .
